High-throughput results from PubChem.
TCR CD3 inh = blocks the human TCR-CD3 interaction; TAMRA-labeled TCR probe fluorescence, biochemical; inhibition, % at 9.4 µM; hit rate 0.37% among 360,000; AID 651800; in the data active means inhibition above about 19%;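 further: recombinant mutant TCR 2C K166C tagged with TAMRA read by polarization; 0% = receptor in buffer alone and 100% = receptor with positive control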
Apaf-1 inh = blocks human Apaf-1 apoptosome activity. O14727. reconstituted apoptosome caspase-3 activity, DEVD-Rh110 fluorescence. inhibition, % at 20 µM. hit rate 0.71% among 330,000. AID 489030; active means inhibition of at least 40% at 20 µM;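 further: plate controls were DMSO wells for no effect and DEVD-CHO caspase inhibitor wells for full effect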
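Assay system – apoptosome proteins · Medium – Hepes buffer, pH 7.5 · Also added – cytochrome c with DEVD-Rh110 · Timing – 30 min compound preincubation, 50 min activation, room temperature · Detection – Rh110 fluorescence, excitation 480 nm, emission 540 nm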
GSTO1 inh = GSTO1 inhibition, counter-screen for RBBP9 inhibitors. P78417. recombinant GSTO1, activity-based probe fluorescence polarization. inhibition, % at 5.96 µM. hit rate 1.1% among 300,000. AID 1974;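 active means inhibition above the campaign mean inhibition plus 3 SD, cut at about 35% in these data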;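 further: 0% = GSTO1-1 with DMSO and 100% = wells lacking GSTO1-1 enzyme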
Target sequence (P78417 whole entry, looked up): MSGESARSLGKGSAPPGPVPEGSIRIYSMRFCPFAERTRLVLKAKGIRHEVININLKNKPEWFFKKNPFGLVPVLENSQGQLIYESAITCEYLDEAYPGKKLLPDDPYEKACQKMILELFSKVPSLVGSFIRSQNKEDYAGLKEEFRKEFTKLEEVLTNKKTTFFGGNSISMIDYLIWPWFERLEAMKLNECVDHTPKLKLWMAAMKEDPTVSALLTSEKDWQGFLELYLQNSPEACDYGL
PAD4 inh = inhibitors of human PAD4; Q9UM07; recombinant PAD4, RCA probe fluorescence polarization; inhibition, % at 6.36 µM; hit rate 0.41% among 330,000; AID 485272;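 active means percent inhibition above a cutoff equal to the mean of all tested compounds plus 3 SD, cut at about 15% in these data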;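 further: 0% = PAD4 with RCA probe and DMSO and 100% = probe without PAD4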
SIAE primary = inhibitors of human sialic acid acetylesterase SIAE | Q9HAT2 | SIAE FP-Rh probe binding, fluorescence polarization | inhibition, % at 9.66 µM | hit rate 0.69% among 370,000 | AID 1053197;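 active means inhibition above a cutoff: mean of compounds within the control limits plus 3 SD of those, cut at about 17% in these data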;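 further: 0% = plate median of compound wells and 100% = probe without SIAE protein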
Target sequence (Q9HAT2 whole entry, looked up): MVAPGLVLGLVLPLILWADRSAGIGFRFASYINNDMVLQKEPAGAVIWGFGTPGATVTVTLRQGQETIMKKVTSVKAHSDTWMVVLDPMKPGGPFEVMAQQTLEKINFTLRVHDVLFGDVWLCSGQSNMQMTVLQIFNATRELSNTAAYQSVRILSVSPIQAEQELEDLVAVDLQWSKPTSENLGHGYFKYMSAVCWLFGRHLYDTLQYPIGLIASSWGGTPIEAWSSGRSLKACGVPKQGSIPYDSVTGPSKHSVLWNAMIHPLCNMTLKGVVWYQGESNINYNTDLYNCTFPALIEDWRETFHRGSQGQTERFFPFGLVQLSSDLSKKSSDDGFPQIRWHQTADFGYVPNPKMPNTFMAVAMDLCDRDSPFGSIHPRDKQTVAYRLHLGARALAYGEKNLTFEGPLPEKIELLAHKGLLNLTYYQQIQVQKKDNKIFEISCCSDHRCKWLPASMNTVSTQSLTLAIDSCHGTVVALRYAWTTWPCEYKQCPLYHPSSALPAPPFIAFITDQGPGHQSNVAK
TDP2 inh = blocks human TDP2 phosphodiesterase activity | O95551 | inhibition, % at 12.8 µM | hit rate 0.34% among 370,000 | recombinant TDP2, T5PNP hydrolysis, p-nitrophenol absorbance 415 nm;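 active means inhibition above the mean of all tested compounds plus 3 SD, set per campaign, cut at about 25% in these data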;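 further: 0% = DMSO with enzyme and 100% = buffer with substrate but no TDP2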
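test system = human TDP2 enzyme | input = TDP2 enzyme at 120 nM final | medium = 50 mM Tris-HCl pH 7.5 with Mg2+, KCl, DTT, BSA | also added = T5PNP substrate, 5 mM | times = 2 h at 37 °C | technique = epi absorbance | benchmarks = high control without enzyme, low control DMSO plus TDP2 | replication = each compound tested once, singlicate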
GSTO1 inh conf = GSTO1 (human) inhibition, confirmation; shares compounds with GSTO1 inh; recombinant GSTO1, probe fluorescence polarization; inhibition, % at 5.96 µM; hit rate 54% among 2,400;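 active means inhibition above the primary screen's cutoff, its mean inhibition plus 3 SD, cut at about 35% in these data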;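 further: loss of polarization as inhibitors block binding of rhodamine sulfonate ester activity probe; 0% = GSTO1 with DMSO and 100% = wells lacking GSTO1 enzyme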
GSTO1 recomb ABPP = GSTO1 (human) inhibition by gel ABPP; inhibition, % at 1 µM; hit rate 30% among 130; shares compounds with GSTO1 inh; recombinant GSTO1, gel ABPP SE-Rh probe fluorescence;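 active means inhibition of the enzyme GSTO1 above about 75%, limit read from the data; inactive means inhibition below that limit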
An asterisk follows results filed as active; . = not tested or not shown. A selection: hits, their analogues and other compounds. The true share with any hit is near 2.4%.

SMILES | TCR CD3 inh | Apaf-1 inh | GSTO1 inh | PAD4 inh | SIAE primary | TDP2 inh | GSTO1 inh conf | others
CCc1nc2c(cnn2-c2ccc(Cl)cc2)c(=O)n1-c1ccc2c(c1)OCCO2 | -2.8 | 15.7 | 3.5 | -0.1 | 0.4 | -0.8 | .
COc1ccc(NC(=O)c2onc(C)c2Cl)cc1OC | -5.8 | 2.7 | 39.3* | 1.7 | -0.2 | 3.2 | 7.5
O=C(Nc1ccc(NC(=O)C2CC2)cn1)c1ccccc1Cl | 0.0 | -3.9 | 2.2 | 0.0 | -2.0 | -21.8 | .
COc1cc(/C=C2\C(=O)N(c3cccc(C(=O)O)c3)N=C2C)ccc1OCc1ccccc1 | 5.2 | . | . | . | 11.9 | 21.5 | .
CSc1ccc(C(c2c(C)[nH][nH]c2=O)c2c(C)[nH][nH]c2=O)cc1 | -9.5 | 21.8 | 38.9* | -7.5 | 8.9 | 18.9 | -0.3
O=C(COc1ccccc1)c1cn(CC(=O)N2CCOCC2)c2ccccc12 | -4.6 | -0.2 | -0.9 | -2.7 | -8.5 | -8.4 | .
COc1ccc(CCNC(=O)c2ccc(NC(=O)CC3SC(N4CCCC4)=NC3=O)cc2)cc1 (stereo not drawn) | 3.6 | 6.7 | -2.3 | 2.9 | -4.3 | 3.9 | .
COc1ccccc1N(CC1CO1)S(=O)(=O)c1ccc(C)cc1 (stereo not drawn) | 4.2 | -12.1 | 74.7* | 1.5 | 1.1 | -2.6 | 82.6* | GSTO1 recomb ABPP=41.0
Cc1cc([N+](=O)[O-])cc2c1NC(=O)C2(O)N1CCOCC1 (stereo not drawn) | 7.9 | 7.4 | 38.0* | -5.1 | 2.5 | 13.5 | 14.9
Cc1ccc(C(=O)CC2(O)C(=O)Nc3ccccc32)s1 (stereo not drawn) | -4.2 | 0.2 | 13.3 | -4.0 | 0.8 | 2.3 | .
Cc1cc(C(=O)NNC(=O)c2ccc(Cl)cc2)no1 | -2.0 | -6.2 | 48.0* | -1.1 | 0.7 | 0.1 | 6.7
CCOC(=O)c1nc(N/N=C/c2ccccc2)sc1Br | -2.4 | 24.8 | 51.0* | -3.5 | -1.8 | 4.3 | 20.8
Cc1ccc(S(=O)(=O)/N=C2/C=C(C3C(=O)CC(C)(C)CC3=O)C(=O)c3ccccc32)cc1 | 0.3 | 28.1 | 61.0* | -1.5 | 4.5 | 51.1* | 10.9
O=[N+]([O-])c1ccccc1C1Nc2cccc3cccc(c23)N1 | 8.0 | 22.2 | 48.6* | -8.5 | 5.7 | 2.9 | 15.0
O=C(c1ccccc1NS(=O)(=O)c1cccc([N+](=O)[O-])c1)N1CCOCC1 | 1.5 | 1.3 | 2.2 | -2.7 | 1.3 | -5.5 | .
COc1ccc([N+](=O)[O-])cc1N(CC1CO1)S(=O)(=O)c1ccc(C)cc1 (stereo not drawn) | 1.2 | 3.6 | 87.6* | 2.3 | -1.3 | 6.4 | 98.2* | GSTO1 recomb ABPP=44.0
O=C(O)c1ccc2cccc(O)c2n1 | -12.3 | -19.7 | 39.2* | -0.9 | -1.0 | 6.3 | 22.2
CC(=O)Nc1ccc2c(c1)C(=O)c1ccccc1C2=O | 1.7 | 1.6 | 4.5 | 1.5 | -5.9 | 3.7 | .
O=S(=O)(c1ccc2nc(-c3ccco3)c(-c3ccco3)nc2c1)N1CCOCC1 | 15.8 | 77.3* | 48.3* | -5.4 | 4.0 | 16.9 | 20.7
CC(=O)Oc1cccc2c1C(=O)c1c(OC(C)=O)cc(C(=O)O)cc1C2=O | -4.0 | 2.4 | 56.3* | 10.6 | 4.1 | 3.2 | 33.0
CCC(C)c1ccccc1N1CC(C(=O)N2CCN(C(=O)c3ccco3)CC2)CC1=O (stereo not drawn) | -5.8 | 18.1 | . | 3.6 | 7.3 | 0.7 | .
CC(C)(O)CC[C@@H](O)[C@](C)(O)[C@H]1CC[C@@]2(O)C3=CC(=O)[C@@H]4C[C@@H](O)[C@@H](O)C[C@]4(C)[C@H]3CC[C@]12C | 4.7 | -1.0 | 38.9* | -0.8 | 2.1 | -3.2 | 6.8
O=S(=O)(c1ccc(OCC2CO2)cc1)c1ccc(OCC2CO2)cc1 (stereo not drawn) | -1.8 | -4.8 | 91.6* | 1.8 | -3.7 | 1.9 | 89.7* | GSTO1 recomb ABPP=31.0
CCOc1ccc(CNc2ccc(N3CCCC3)cc2)cc1 | . | 35.4 | 66.2* | -2.9 | . | . | 55.4*
CN1CCSc2ccc(C(=O)NCc3ccccc3F)cc21 | -5.3 | 11.1 | 1.6 | -2.1 | 4.9 | -12.2 | .
SMILES | TCR CD3 inh | Apaf-1 inh | GSTO1 inh | PAD4 inh | SIAE primary | TDP2 inh | GSTO1 inh conf | others
CC(C)CCn1c(=O)c2ccccc2n2c(CN3CCCC3)nnc12 | 5.3 | -11.9 | 9.4 | -7.8 | -0.7 | 1.9 | .
CC(C)CC1Nc2ccc(C(=O)NCc3ccc4c(c3)OCO4)cc2NC1=O (stereo not drawn) | . | 15.4 | 44.8* | 6.3 | . | . | 31.8
O=C(CNC(=O)c1ccccc1)NCCc1ccc(O)c(O)c1 | 1.4 | 1.6 | 75.3* | 4.2 | 4.1 | -17.5 | 7.4
COc1cc(CNc2ccc(N3CCOCC3)cc2)cc(Br)c1OC | -4.0 | -85.5 | 5.2 | 6.5 | 12.4 | -8.3 | .
Nc1cc(=O)[nH]c2ncnn12 | 2.9 | . | . | . | -2.0 | 8.8 | .
CCOC(=O)N1c2ccccc2Sc2ccccc21 | 7.1 | -1.5 | -0.3 | 1.3 | -0.1 | 1.9 | .
COc1ccc(N(CC2CO2)S(=O)(=O)c2ccccc2)cc1 (stereo not drawn) | -5.6 | -5.7 | 70.0* | 4.9 | -5.7 | 2.2 | 85.5* | GSTO1 recomb ABPP=19.0
COc1ccc2c(c1)CCN(C(=O)CCl)C2C1C(=O)CCCC1=O (stereo not drawn) | 0.5 | -7.6 | 40.2* | 0.7 | 4.0 | -0.5 | 80.9* | GSTO1 recomb ABPP=35.0
Cc1cccnc1NC(=O)COc1ccc2c(c1)CCC2 | -1.8 | -0.2 | 3.4 | 1.2 | -1.5 | 7.7 | .
Cc1ccc(S(=O)(=O)N2C[C@@H]3[C@H]4CC[C@H](C4)[C@@H]3[C@@H](C)[C@@H]2c2cn(Cc3ccccc3)c3ccc(F)cc23)cc1 | 3.2 | 14.2 | . | 2.4 | -5.7 | -0.6 | .
COc1ccccc1N(CC1CO1)S(=O)(=O)c1ccccc1 (stereo not drawn) | 7.3 | 7.7 | 85.3* | -0.7 | 0.0 | -10.1 | 78.1* | GSTO1 recomb ABPP=13.0
Cn1ccc2c(-c3cncc4ccccc34)cc3c(c21)C1CCC3O1 (stereo not drawn) | 0.7 | . | . | . | -1.1 | 2.8 | .
O=c1[nH]c(C2CCN(S(=O)(=O)c3ccccc3F)CC2)nc2c1nnn2Cc1ccc(F)cc1 | -2.3 | 21.1 | 28.6 | 1.9 | -2.6 | 10.8 | .
Cc1cc(C)c(NC(=O)Cn2c(=O)n(Cc3ccco3)c(=O)c3ccccc32)c(C)c1 | 1.9 | 10.2 | -6.5 | -11.0 | -6.2 | 14.8 | .
COc1ccccc1CNc1ccc(N2CCCCC2)cc1 | . | -14.3 | 50.8* | -9.2 | . | . | 7.0
Nc1c(C(=O)OCC2CCCO2)c2nc3ccccc3nc2n1C1CCCCC1 (stereo not drawn) | 6.9 | 38.3 | 67.3* | -14.3 | -0.3 | 7.5 | 12.9
CCOc1ccc(C2C(C(=O)/C=C/c3ccco3)=C(O)C(=O)N2CCN2CCOCC2)cc1OC (stereo not drawn) | 5.8 | 8.1 | 38.4* | -2.8 | 1.4 | 10.1 | 6.4
